We go through 1 molecule from ChEMBL document CHEMBL5360630, “Macrocyclic Peptidomimetic Plasmepsin X Inhibitors with Potent In Vitro and In Vivo Antimalarial Activity” (J Med Chem, 2023).

The source made the active and inactive calls. The rule behind the calls is not given here.

Series [1] is described as follows: Toxicity in NMRI mouse assessed as drug tolerance at 50 mg/kg, po measured upto 24 hrs by UP-LCMS analysis. It counts as organism-based. The following applies: in vivo. The procedure, abridged:
(§1)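 Female NMRI mice (10–12 weeks, 29–32 g), acclimatized 1 week, given a single peroral bolus of 50 mg/kg (10 mL/kg). Toxicity signs scored on a 0–6 scale at 0–2, 5, 10, 15, 30, 60, 120, 240 min and 24 h after dosing.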

The test system of series [2] is Plasmodium falciparum. Nature of the series: Antiplasmodial activity against Plasmodium falciparum infected in PfalcHy mouse assessed as reduction in blood parasitemia level administered orally. It counts as functional, organism-based. The following applies: dose 40.0 mg/kg, route po. The method in brief:
(§2)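 Female NSG mice (22–28 g) engrafted with human erythrocytes by daily i.p./i.v. injection; once >40% circulating human RBCs, infected i.v. with P. falciparum Pf3D7 0087/N9. Oral gavage (10 mL/kg) from ~1.3% parasitemia (Day 1); 40 mg/kg QD, BID or TID for 4 days. Parasitemia in tail blood by flow cytometry (TER-119-PE, SYTO-16) and Giemsa smears; stage distribution examined on day 3.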

Series [3] in a line: Toxicity in NMRI mouse assessed as adverse effect at 50 mg/kg, po measured upto 24 hrs by UP-LCMS analysis. It counts as organism-based. The settings on record: in vivo. The method in brief:
as §1

Series [4] relates to Plasmodium falciparum. Nature of the series: Antiplasmodial activity against Plasmodium falciparum infected in NSG mouse model assessed as accumulation of circulating mature schizonts at 40 mg/kg, po measured after 3 days by giemsa staining based flow cytometry analysis. It counts as functional, organism-based. The settings on record: time 3.0 day. The procedure, abridged:
as §2

Turning to `CCCN1CCCCCc2cccc(c2)C[C@@H]([C@H](O)CNC(C)(C)c2cccc(OC)c2)NC(=O)c2cccc(c2)C1=O`, the figures for the Activity entry (in series [1]; in the series on Plasmodium falciparum [2]; in series [3]) were “Non-Toxic”, “Dose-Dependent Effect” and “Non-Toxic”, respectively. Also, in the series on Plasmodium falciparum [4], the outcome was Active.
